Measured values from the M2OR odorant receptor database.

Key:
Conditions in all cases: stereoisomer not certain
OR10R2 (Homo sapiens) = molecular target: T1, OR10R2 (Homo sapiens) (UniProt Q8NGX6)
T1 sequence (whole entry): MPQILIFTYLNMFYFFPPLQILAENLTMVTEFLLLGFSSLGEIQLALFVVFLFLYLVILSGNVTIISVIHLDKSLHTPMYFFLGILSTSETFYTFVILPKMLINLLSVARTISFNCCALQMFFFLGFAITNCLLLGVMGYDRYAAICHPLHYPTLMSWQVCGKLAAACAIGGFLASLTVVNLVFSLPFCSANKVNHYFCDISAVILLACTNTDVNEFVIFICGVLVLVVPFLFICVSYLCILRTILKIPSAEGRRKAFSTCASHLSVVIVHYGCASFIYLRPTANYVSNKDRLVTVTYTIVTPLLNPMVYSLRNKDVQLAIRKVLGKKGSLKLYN
How it was run: (§1)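 Transient luciferase assays in mammalian cell lines were common, though methods varied by source. The values come from published papers and their supplementary material, with extra details from the original authors when needed. Responsive refers to a measured signal the original authors judged statistically different from baseline, and non-responsive (inactive) to the remainder.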

OR10S1 (Homo sapiens) = molecular target: T2, OR10S1 (Homo sapiens) (UniProt Q8NGN2)
T2 sequence (whole entry): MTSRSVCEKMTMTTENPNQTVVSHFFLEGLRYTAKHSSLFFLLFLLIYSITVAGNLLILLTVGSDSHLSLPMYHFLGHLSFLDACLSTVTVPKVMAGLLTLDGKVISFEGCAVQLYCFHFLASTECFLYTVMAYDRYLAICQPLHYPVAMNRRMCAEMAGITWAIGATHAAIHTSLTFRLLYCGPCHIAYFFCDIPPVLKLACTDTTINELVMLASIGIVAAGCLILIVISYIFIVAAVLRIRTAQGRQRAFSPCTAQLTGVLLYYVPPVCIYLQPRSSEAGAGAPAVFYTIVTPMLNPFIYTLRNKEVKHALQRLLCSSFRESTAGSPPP
How it was run: as §1

OR10T2 (Homo sapiens) = molecular target: T3, OR10T2 (Homo sapiens) (UniProt Q8NGX3)
T3 sequence (whole entry): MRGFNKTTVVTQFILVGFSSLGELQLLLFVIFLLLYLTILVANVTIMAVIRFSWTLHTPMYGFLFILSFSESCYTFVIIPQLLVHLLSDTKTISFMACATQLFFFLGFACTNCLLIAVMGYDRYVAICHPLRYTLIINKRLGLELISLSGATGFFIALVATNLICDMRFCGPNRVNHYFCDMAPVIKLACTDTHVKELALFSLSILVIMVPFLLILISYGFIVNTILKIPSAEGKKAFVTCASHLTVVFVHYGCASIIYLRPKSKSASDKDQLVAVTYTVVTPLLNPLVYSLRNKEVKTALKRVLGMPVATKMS
How it was run: as §1

OR10V1 (Homo sapiens) = molecular target: T4, OR10V1 (Homo sapiens) (UniProt Q8NGI7)
T4 sequence (whole entry): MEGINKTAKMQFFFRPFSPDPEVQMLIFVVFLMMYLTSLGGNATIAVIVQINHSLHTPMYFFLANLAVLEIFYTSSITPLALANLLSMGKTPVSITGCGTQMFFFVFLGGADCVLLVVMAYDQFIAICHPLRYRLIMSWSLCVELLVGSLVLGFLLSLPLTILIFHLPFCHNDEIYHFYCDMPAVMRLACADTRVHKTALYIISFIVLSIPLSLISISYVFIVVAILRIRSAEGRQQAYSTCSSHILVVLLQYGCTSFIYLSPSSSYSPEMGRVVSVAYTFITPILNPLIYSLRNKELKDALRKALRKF
How it was run: as §1

OR10W1 (Homo sapiens) = molecular target: T5, OR10W1 (Homo sapiens) (UniProt Q8NGF6)
T5 sequence (whole entry): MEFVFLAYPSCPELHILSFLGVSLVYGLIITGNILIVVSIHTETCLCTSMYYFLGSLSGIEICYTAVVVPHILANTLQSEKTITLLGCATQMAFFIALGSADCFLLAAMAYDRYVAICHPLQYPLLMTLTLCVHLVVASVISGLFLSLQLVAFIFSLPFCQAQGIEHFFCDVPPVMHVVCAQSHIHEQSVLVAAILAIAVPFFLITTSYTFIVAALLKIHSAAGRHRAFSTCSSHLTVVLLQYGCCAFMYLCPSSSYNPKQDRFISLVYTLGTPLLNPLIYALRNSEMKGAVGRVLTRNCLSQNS
How it was run: as §1

OR10X1 (Homo sapiens) = molecular target: T6, OR10X1 (Homo sapiens) (UniProt Q8NGY0)
T6 sequence (whole entry): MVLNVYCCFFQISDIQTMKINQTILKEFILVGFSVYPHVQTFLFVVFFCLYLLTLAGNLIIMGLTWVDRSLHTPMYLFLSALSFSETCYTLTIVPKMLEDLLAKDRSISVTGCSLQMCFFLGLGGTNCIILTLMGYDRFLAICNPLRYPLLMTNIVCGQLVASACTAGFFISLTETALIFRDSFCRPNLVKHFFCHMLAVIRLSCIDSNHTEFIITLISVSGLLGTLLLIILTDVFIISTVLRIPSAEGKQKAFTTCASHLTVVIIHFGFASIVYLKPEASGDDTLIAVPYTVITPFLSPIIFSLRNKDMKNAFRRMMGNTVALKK
How it was run: as §1

OR10Z1 (Homo sapiens) = molecular target: T7, OR10Z1 (Homo sapiens) (UniProt Q8NGY1)
T7 sequence (whole entry): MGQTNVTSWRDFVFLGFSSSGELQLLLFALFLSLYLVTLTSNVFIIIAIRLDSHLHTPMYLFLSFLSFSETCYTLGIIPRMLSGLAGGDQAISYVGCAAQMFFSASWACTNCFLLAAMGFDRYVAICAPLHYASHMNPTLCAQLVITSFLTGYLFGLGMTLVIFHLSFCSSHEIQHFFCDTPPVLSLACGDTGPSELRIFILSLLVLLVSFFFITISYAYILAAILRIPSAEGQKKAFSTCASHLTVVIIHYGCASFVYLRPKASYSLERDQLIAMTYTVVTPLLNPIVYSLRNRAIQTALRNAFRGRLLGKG
How it was run: as §1

OR11A1 (Homo sapiens) = molecular target: T8, OR11A1 (Homo sapiens) (UniProt Q9GZK7)
T8 sequence (whole entry): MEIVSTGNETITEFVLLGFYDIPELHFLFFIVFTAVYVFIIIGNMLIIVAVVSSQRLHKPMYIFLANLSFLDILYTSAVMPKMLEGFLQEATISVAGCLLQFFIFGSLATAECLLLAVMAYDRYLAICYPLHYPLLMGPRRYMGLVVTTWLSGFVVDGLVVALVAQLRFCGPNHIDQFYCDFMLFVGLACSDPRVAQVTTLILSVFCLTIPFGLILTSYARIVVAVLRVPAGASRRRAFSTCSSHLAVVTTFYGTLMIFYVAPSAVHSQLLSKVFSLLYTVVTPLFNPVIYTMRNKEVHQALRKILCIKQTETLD
How it was run: as §1

OR11G2 (Homo sapiens) = molecular target: T9, OR11G2 (Homo sapiens) (UniProt Q8NGC1)
T9 sequence (whole entry): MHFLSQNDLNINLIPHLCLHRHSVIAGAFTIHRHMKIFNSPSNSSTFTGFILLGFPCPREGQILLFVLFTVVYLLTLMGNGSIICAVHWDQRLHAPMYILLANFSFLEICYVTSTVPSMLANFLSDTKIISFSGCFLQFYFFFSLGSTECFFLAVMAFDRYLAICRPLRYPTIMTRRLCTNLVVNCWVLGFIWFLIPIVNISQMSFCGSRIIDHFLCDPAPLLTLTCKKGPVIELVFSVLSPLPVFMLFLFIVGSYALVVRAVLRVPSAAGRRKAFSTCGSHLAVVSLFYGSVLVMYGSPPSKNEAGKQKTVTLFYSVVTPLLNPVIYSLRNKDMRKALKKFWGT
How it was run: as §1

OR11H1 (Homo sapiens) = molecular target: T10, OR11H1 (Homo sapiens) (UniProt Q8NG94)
T10 sequence (whole entry): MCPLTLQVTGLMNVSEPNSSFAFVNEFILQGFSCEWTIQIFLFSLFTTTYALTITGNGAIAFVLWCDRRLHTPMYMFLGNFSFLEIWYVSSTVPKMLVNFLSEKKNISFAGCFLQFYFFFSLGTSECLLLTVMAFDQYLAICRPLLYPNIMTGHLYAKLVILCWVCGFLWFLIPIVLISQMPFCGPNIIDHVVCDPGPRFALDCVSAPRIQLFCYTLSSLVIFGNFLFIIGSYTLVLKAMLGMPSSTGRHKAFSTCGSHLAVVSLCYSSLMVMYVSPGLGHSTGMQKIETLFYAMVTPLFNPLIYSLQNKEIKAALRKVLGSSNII
How it was run: as §1

Measured: odorant receptor agonist call;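 also: active if original authors judged signal statistically different from baseline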

CC(CO)CS (stereo not given)
inactive: all assays above
